From ChEMBL document CHEMBL3045796, “Neonicotinoid insecticides: molecular features conferring selectivity for insect versus mammalian nicotinic receptors” (J Agric Food Chem, 2000) come the findings set out here.

Data set [1] has as its target Neuronal acetylcholine receptor subunit alpha-7 (Homo sapiens, UniProt P36544). As to the kind of experiment: Inhibition of [125I]alpha-BGT binding to alpha7 nicotinic acetylcholine receptor in Homo sapiens (human) SH-SY5Y cells.
Data set [2] can be described thus: Toxicity in ip dosed Mus musculus (mouse). The data set is classed as organism-based. The following applies: in vivo.
The target in data set [3] is T1, Acetylcholine receptor subunit beta-like 2 (Drosophila melanogaster, UniProt P25162).
T1 sequence (P25162 whole entry): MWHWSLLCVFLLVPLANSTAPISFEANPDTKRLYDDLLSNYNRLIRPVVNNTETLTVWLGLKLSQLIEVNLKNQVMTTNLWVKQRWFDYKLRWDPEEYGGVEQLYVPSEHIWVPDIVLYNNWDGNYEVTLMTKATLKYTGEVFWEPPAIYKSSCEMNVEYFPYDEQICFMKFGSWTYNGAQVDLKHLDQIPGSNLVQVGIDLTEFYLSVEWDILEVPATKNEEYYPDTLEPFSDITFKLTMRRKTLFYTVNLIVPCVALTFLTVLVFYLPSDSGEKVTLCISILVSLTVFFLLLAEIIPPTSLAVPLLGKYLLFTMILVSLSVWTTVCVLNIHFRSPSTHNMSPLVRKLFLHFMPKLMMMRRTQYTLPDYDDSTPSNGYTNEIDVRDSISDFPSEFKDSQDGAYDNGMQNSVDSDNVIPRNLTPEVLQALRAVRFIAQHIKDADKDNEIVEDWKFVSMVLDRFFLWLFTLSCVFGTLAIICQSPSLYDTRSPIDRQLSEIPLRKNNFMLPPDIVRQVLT
As to the kind of experiment: Inhibition of [3H]IMI binding to Drosophila melanogaster neuronal acetylcholine receptor.

Data set [4] concerns the target Acetylcholine receptor subunit alpha (Homo sapiens, UniProt P02708+P07510+P11230+Q07001). As to the kind of experiment: Inhibition of [125I]alpha-BGT binding to alpha1 nicotinic acetylcholine receptor in Homo sapiens (human) TE671 cells co-expressing gammaalpha1deltabeta1 nicotinic acetylcholine receptor subunits.
Data set [5] addresses Neuronal acetylcholine receptor subunit alpha-3 (Homo sapiens, UniProt P32297). In words: Inhibition of [3H]nicotine binding to alpha3 nicotinic acetylcholine receptor in Homo sapiens (human) SH-SY5Y cells co-expressing beta2beta4alpha5 Nicotinic acetylcholine receptor subunits. The data set is classed as cell-based.
Data set [6] concerns Musca domestica. In words: Toxicity against Musca domestica (house fly) dosed with compound through intra-thoracic injection pre-treated with 100 ug/g metabolic detoxification inhibitor O-propyl O-(2-propynyl)phenylphosphonate. The data set is classed as functional.
Data set [7] concerns the target Neuronal acetylcholine receptor subunit alpha-4 (Mus musculus, UniProt O70174). In words: Inhibition of [3H]nicotine binding to alpha4 nicotinic acetylcholine receptor in Mus musculus (mouse) M10 cells co-expressing beta2 nicotinic acetylcholine receptor subunits. The data set is classed as cell-based.
Data set [8] can be described thus: Retention time under basic conditions using 20 mM Na2HPO4 (pH9.9)/MeOH (1:1) mobile phase by HPLC method. The data set is classed as physicochemical. Conditions: buffer, pH 9.9. In outline: (§1)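 Reversed-phase HPLC at a flow rate of 0.7 mL/min, with a void volume of 2.46 min. Each retention time is the mean of three runs under that mobile-phase condition.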
The nature of data set [9]: Retention time under neutral conditions using H20/MeOH (1:1) mobile phase by HPLC method. The data set is classed as physicochemical. In outline: as §1
Data set [10] can be described thus: Retention time under acidic conditions using H20/MeOH mobile phase containing 0.1% TFA (1:1) by HPLC method. The data set is classed as physicochemical. The method, boiled down: as §1
The target in data set [11] is Acetylcholine receptor subunit alpha (Homo sapiens) (UniProt P02708). As to the kind of experiment: Inhibition of […] binding to alpha1 nicotinic acetylcholine receptor in Homo sapiens (human) TE671 cells co-expressing gammaalpha1deltabeta1 nicotinic acetylcholine receptor at >300 uM. The data set is classed as cell-based. The following applies: TE-671.
Sequence of Acetylcholine receptor subunit alpha (Homo sapiens) (P02708 whole entry): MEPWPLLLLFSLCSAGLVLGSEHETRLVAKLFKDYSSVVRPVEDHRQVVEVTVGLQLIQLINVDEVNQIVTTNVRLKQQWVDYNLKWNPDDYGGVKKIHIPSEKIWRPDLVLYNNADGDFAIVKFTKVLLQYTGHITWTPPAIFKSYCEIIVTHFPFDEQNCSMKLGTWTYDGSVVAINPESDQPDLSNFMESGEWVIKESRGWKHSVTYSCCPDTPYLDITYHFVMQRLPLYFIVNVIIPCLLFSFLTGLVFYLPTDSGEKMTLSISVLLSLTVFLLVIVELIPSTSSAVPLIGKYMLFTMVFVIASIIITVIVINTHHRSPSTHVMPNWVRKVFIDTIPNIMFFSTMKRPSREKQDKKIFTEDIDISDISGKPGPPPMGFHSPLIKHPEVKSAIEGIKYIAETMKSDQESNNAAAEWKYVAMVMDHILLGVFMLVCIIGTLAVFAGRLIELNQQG

pIC50: −log10 of the molar value. Where only a bound is given, the exact number is not on record here.

Sequence of Neuronal acetylcholine receptor subunit alpha-3 (P32297 whole entry): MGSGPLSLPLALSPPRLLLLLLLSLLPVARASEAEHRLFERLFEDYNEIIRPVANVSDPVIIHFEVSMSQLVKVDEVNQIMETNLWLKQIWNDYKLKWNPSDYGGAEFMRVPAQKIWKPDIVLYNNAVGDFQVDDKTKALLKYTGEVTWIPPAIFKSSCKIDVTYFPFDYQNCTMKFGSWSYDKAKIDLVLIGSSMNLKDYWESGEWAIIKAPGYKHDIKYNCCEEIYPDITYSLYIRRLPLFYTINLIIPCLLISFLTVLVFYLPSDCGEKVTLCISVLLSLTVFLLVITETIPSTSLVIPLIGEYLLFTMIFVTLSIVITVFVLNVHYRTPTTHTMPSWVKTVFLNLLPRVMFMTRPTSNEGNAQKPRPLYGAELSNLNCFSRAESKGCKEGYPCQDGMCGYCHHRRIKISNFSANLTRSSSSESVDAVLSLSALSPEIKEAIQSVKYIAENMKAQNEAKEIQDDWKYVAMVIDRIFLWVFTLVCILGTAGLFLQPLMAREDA
Sequence of Neuronal acetylcholine receptor subunit alpha-7 (P36544 whole entry): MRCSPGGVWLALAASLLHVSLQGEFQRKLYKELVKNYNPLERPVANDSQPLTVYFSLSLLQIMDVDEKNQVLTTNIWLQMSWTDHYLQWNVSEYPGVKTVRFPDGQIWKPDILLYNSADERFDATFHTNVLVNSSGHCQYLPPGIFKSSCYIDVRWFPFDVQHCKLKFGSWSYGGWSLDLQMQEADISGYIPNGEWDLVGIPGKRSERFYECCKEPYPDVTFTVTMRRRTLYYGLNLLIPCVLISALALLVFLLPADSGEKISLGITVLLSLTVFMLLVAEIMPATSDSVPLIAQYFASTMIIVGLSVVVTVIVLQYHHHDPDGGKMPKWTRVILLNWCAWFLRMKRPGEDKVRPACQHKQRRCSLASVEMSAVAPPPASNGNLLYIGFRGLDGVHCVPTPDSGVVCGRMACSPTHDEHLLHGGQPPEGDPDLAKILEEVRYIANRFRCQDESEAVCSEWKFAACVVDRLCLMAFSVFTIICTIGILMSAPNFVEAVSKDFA
Sequence of Acetylcholine receptor subunit alpha (P02708 whole entry, one chain of several): as the sequence (P02708 whole entry) above
Sequence of Neuronal acetylcholine receptor subunit alpha-4 (O70174 whole entry): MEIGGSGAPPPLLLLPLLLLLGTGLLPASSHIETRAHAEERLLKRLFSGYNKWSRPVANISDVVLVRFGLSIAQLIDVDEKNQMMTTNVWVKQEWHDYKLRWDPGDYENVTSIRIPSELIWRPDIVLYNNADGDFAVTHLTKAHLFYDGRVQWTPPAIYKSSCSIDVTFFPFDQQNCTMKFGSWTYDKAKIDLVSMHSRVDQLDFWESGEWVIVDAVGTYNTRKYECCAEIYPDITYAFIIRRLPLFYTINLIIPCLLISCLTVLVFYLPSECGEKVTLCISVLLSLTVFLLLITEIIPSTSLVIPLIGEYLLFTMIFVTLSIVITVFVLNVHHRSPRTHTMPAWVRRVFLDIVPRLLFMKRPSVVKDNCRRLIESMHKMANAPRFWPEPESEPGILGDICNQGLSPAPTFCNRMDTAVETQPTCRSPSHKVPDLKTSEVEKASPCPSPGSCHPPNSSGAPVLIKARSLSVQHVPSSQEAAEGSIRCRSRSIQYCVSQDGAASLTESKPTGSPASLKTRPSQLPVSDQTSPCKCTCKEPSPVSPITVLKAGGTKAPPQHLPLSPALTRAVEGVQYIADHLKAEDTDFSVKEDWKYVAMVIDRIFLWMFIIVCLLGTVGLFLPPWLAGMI

As to `O=[N+]([O-])/C=C1/NCCCN1Cc1ccc(Cl)nc1`, the pIC50 (in general, the negative decadic logarithm of the IC50, by convention in mol/L) is 6.00 in data set [1]; 9.43 in [3]; 4.09 in data set [4]; 6.74 in data set [5]; 7.10 in [7]. The LD50 – broadly, the dose at which mortality reaches 50% – in [2] was found to be 10 mg/kg; in data set [6], 0.08 mg/kg.
Consider `N=c1sccn1Cc1ccc(Cl)nc1`, for which the pIC50 was 5.40 in data set [1], 6.73 in [3], 5.10 in [4] and 8.85 in [7]. Besides, the Retention_time in [8] was found to be 4.21 min; in data set [9], 3.02 min; in [10], 2.98 min. Moreover, the LD50 in data set [2] is 0.7 mg/kg; in [6], greater than 5 mg/kg.
For the compound `Clc1ccc(C2CC3CCC2N3)cn1` (racemic) [EPIBATIDINE], the pIC50 in data set [1] is 7.51; in data set [3] it was 6.37; in data set [4] it was 6.80; in [7] it was 10.43. In addition, the LD50 in data set [2] was 0.06 mg/kg; in [6], greater than 25 mg/kg.
Take `N=C1SCCN1Cc1ccc(Cl)nc1` [DESCYANOTHIACLOPRID]: the pIC50 was 5.22 in data set [1], 6.70 in [3], 5.22 in data set [4] and 8.36 in [7]. Further, the Retention_time in data set [8] is listed as 4.23 min; in [9] it was 3 min; in data set [10] it was 2.84 min. For the same compound, the values for the LD50 in data set [2] and in data set [6] were 0.7 mg/kg and greater than 5 mg/kg, respectively.
Take `N=C1NCCN1Cc1ccc(Cl)nc1` [DESNITROIMIDACLOPRID]: the pIC50 was 5.00 in data set [1]; 5.82 in data set [3]; 4.96 in [4]; 7.85 in data set [5]; 8.09 in [7]. Moreover, the Retention_time in data set [8] is reported as 4.24 min; in data set [9], 2.9 min; in data set [10], 2.8 min. Moreover, the figures for the LD50 in data set [2] and in [6] were 6 mg/kg and greater than 5 mg/kg, respectively.
As to `O=[N+]([O-])/N=C1\NCCN1Cc1ccc(Cl)nc1` [IMIDACLOPRID], the inhibition (commonly the change of the read-out against control, counted positive when it falls) in [11] is 39%. Moreover, the LD50 in data set [6] was 0.02 mg/kg.
Regarding `O=[N+]([O-])NC1=NCCN1Cc1ccc(Cl)nc1` [IMIDACLOPRID], the pIC50 was 3.57 in [1]; 8.34 in [3]; less than 3.52 in data set [4]; 4.85 in data set [5]; 5.59 in data set [7]. Also, the Retention_time in data set [8] was found to be 4.82 min; in data set [9] it was 4.84 min; in [10], 4.87 min. For the same compound, the LD50 in data set [2] is 40 mg/kg.
For the compound `CN1CCC[C@H]1c1cccnc1` [NICOTINE], the Retention_time in [8] came to 11.23 min; in [9], 3.18 min; in data set [10] it was 3.16 min. Further, the LD50 was 6 mg/kg in [2] and greater than 50 mg/kg in [6]. Moreover, the pIC50 was 5.40 in [3] and 4.68 in data set [4].
For `N#C/N=C1\SCCN1Cc1ccc(Cl)nc1` [THIACLOPRID], the pIC50 is 4.00 in [1], 8.57 in data set [3], 3.92 in [4] and 6.07 in data set [7]. Also, the results for the Retention_time in data set [8], in [9] and in data set [10] were 6.05 min, 6.06 min and 6.07 min, respectively. Besides, the LD50 worked out at 25 mg/kg in data set [2] and 0.03 mg/kg in data set [6].
